One series concerns Liver microsome. Briefly: Drug level in human liver microsomes treated with lapatinib at 50 uM by LC/MS/MS analysis. The class given is ADME. The essentials: (§1)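 Lapatinib 50 μM (added in DMSO) incubated 30 min at 37°C in 100 mM potassium phosphate pH 7.4 with HLM 1 mg/mL or recombinant CYP3A4+b5 / CYP3A5+b5 100 pmol/mL. Reaction started with NADPH 1 mM. Protein re-isolated by ultracentrifugation (100,000 x g, 4°C, 60 min), washed (KCl/EDTA), resuspended in phosphate buffer, ±2 mM ferricyanide 10 min 37°C, quenched with acetonitrile, then high-resolution LC/MS profiling.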
Background: Liver microsomes are a subcellular fraction often used to study metabolism.

Another series concerns the target Cytochrome P450 3A4 (Homo sapiens, UniProt P08684). Briefly: Activity of recombinant CYP3A4 (unknown origin) assessed as compound formation treated with lapatinib at 50 uM by LC/MS/MS analysis. The class given is ADME. Particulars: recombinant enzyme. The essentials:
as §1

A short description of series [1]: Retention time of the compound by LC/MS/MS analysis relative to lapatinib. The class given is physicochemical. The essentials:
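Phenyl UPLC column (1.7 μm, 2.1 x 100 mm), 0.1% formic acid in water/acetonitrile, 0.4 mL/min. Gradient: 10% organic for 1 min, to 90% over 13 min, held 0.5 min. Detection by accurate-mass MS. Retention times expressed relative to lapatinib.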

Another series has as its target Cytochrome P450 3A5 (Homo sapiens, UniProt P20815). Briefly: Activity of recombinant CYP3A5 (unknown origin) assessed as compound formation treated with lapatinib at 50 uM by LC/MS/MS analysis. The class given is ADME. Particulars: recombinant enzyme. The procedure, abridged:
as §1

The structures appear in SMILES notation.

Cytochrome P450 3A4, sequence (P08684 whole entry): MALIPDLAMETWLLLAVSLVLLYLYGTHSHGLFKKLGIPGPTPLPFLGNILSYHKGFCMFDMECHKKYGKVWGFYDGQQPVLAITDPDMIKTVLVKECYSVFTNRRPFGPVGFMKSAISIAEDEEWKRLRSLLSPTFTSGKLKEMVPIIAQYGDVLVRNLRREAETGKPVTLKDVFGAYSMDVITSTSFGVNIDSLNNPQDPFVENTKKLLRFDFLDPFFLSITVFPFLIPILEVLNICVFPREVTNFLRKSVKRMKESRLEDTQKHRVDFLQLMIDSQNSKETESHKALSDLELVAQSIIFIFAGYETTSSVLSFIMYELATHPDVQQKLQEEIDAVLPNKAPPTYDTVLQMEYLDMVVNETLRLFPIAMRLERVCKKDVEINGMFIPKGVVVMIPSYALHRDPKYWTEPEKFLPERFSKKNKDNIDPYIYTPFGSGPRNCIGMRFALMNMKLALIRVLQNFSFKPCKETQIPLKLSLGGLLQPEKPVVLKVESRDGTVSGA
Cytochrome P450 3A5, sequence (P20815 whole entry): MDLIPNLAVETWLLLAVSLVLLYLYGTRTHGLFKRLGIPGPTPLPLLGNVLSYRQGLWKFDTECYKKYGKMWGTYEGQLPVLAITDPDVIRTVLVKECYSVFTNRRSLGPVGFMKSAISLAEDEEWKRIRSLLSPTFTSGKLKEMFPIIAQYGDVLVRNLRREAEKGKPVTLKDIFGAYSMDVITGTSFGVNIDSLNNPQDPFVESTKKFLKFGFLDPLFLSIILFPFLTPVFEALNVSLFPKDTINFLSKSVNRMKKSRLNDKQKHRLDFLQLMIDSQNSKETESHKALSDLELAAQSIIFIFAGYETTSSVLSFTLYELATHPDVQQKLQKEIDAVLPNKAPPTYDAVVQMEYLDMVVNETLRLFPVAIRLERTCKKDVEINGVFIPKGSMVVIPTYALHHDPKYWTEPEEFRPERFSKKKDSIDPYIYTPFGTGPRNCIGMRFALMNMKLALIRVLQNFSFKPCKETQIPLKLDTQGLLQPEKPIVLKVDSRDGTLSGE

On to `CS(=O)(=O)CC/[N+]([O-])=C/c1ccc(-c2ccc3ncnc(Nc4ccc(OCc5cccc(F)c5)c(Cl)c4)c3c2)o1`, for which the Drug metabolism result in the series with Liver microsome, at Cytochrome P450 3A4 and at Cytochrome P450 3A5 was “metabolite_detected” each time. Further, the Ratio in series [1] is listed as 1.11.
As to `O=Cc1ccc(-c2ccc3ncnc(Nc4ccc(OCc5cccc(F)c5)c(Cl)c4)c3c2)o1`, the Drug metabolism result with Liver microsome, on Cytochrome P450 3A4 and on Cytochrome P450 3A5 was “metabolite_detected” each time. Further, the Ratio in series [1] was determined as 1.21.

Source of the values: ChEMBL document CHEMBL3525913, “Metabolism-dependent inhibition of CYP3A4 by lapatinib: evidence for formation of a metabolic intermediate complex with a nitroso/oxime metabolite formed via a nitrone intermediate” (Drug Metab Dispos, 2013).
